Source: ChEMBL document CHEMBL1765057, “Pyrazolo[4,3-d]pyrimidine bioisostere of roscovitine: evaluation of a novel selective inhibitor of cyclin-dependent kinases with antiproliferative activity” (J Med Chem, 2011)
Calls of active or inactive are those of the source. The rule behind the calls is not given here.

Tests used:
[1] = biological target: Cellular tumor antigen p53 (Homo sapiens) (UniProt P04637); experiment: Induction of p53-dependent transcriptional activity in human ARN8 cells assessed as beta-galactosidase activity after 24 hrs by immunofluorescence assay; assay type: cell-based
Sequence of Cellular tumor antigen p53 (Homo sapiens) (P04637 whole entry, looked up): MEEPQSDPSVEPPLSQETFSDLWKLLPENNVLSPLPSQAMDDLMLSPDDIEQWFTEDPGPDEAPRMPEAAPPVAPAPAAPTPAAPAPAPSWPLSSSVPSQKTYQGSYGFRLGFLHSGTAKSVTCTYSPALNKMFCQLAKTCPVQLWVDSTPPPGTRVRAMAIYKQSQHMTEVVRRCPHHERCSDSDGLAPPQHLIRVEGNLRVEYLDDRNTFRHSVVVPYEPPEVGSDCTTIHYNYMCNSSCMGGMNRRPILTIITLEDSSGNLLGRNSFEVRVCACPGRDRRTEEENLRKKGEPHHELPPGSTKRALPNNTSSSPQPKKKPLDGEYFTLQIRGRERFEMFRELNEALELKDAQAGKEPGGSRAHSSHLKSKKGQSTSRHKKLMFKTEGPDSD
Method in brief: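 ARN8 melanoma cells stably carrying the p53-responsive pRGCΔfoslacZ reporter were exposed to inhibitors for 24 h, permeabilized with 0.3% Triton X-100 for 15 min, and given MUG substrate (final 80 μM). Fluorescence was read at 355/460 nm after 1 h. Data are mean ± SD of three independent experiments.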

HT-29 = experiment: Cytotoxicity against human HT-29 cells after 72 hrs by fluoroskan ascent microplate reader analysis; assay type: functional, cell-based; details: HT-29, 72 h
Method in brief: (§1)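 Cells were grown in DMEM with 10% FCS and 4 mM glutamine at 37 °C under CO2, then plated at densities suited to each line. Compounds were added as 3-fold dilutions in triplicate for 72 h.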

MCF7 [2] = experiment: Cell cycle arrest in human MCF7 cells assessed as accumulation at G1 phase after 24 hrs using propidium iodide and BrdU staining by flow cytometry; assay type: functional, cell-based
Method in brief: (§2)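 Subconfluent cells treated 24 h at varying concentrations, pulsed with 10 μM BrdU for 30 min at 37 °C, then trypsinized, fixed in ice-cold 70% ethanol and DNA denatured in 2 M HCl. After staining with fluorescein anti-BrdU (1:50), propidium iodide (0.1 mg/mL) and RNase A (0.5 mg/mL), cells were read by flow cytometry with a 488 nm laser.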

CCRF-CEM = experiment: Cytotoxicity against human CEM cells after 72 hrs by fluoroskan ascent microplate reader analysis; assay type: functional, cell-based; method in brief: as §1
U-266 [3] = experiment: Induction of apoptosis in human U266 cells at 10 uM after 24 hrs; assay type: functional, cell-based
RPMI-8226 [4] = experiment: Induction of apoptosis in human RPMI8226 cells assessed as induction of caspase7 activation at 20 uM after 24 hrs by immunoblot analysis; assay type: functional, cell-based; details: in the assay text read “by fluorogenic assay” for “by immunoblot analysis”
Method in brief: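 RPMI-8226 cells were treated continuously for 24 h and lysed in CHAPS extraction buffer (pH 7.4) on ice, then clarified, with protein equalized by Bradford. Lysates were incubated 1 h with 100 μM Ac-DEVD-AMC in PIPES/DTT buffer (pH 7.3), with 100 μM Ac-DEVD-CHO added for negative controls. Fluorescence was read at 355/460 nm.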

RPMI-8226 [5] = experiment: Cell cycle arrest in human RPMI8226 cells assessed as decrease in S phase cell population after 24 hrs using propidium iodide and BrdU staining by flow cytometry; assay type: functional, cell-based
Method in brief: (§3)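 Asynchronously growing RPMI-8226 multiple myeloma cells were exposed for 24 h. Cells were double-stained with propidium iodide and BrdU and analysed by flow cytometry for G1, S, G2/M and BrdU-positive fractions. The subG1 population was taken as indicative of apoptosis.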

[6] = biological target: Dual specificity mitogen-activated protein kinase kinase 1 (Homo sapiens) (UniProt Q02750); experiment: Inhibition of human recombinant MEK1 at 10 uM
Sequence of Dual specificity mitogen-activated protein kinase kinase 1 (Homo sapiens) (Q02750 whole entry): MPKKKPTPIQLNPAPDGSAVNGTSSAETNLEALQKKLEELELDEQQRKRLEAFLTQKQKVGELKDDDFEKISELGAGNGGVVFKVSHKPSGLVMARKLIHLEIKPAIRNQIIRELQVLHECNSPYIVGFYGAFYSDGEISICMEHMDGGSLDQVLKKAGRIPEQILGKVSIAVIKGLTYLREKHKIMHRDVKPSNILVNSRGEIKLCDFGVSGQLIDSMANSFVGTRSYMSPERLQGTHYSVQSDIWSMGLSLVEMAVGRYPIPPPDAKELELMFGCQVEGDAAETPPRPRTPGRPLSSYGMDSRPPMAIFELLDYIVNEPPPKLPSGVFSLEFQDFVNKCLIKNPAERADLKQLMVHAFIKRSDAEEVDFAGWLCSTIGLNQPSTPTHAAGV

RPMI-8226 [7] = experiment: Induction of apoptosis in human RPMI8226 cells assessed as induction of PARP cleavage after 24 hrs by immunoblot analysis; assay type: functional, cell-based
Method in brief: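 RPMI-8226 cells were treated continuously for 24 h, and total lysates were made in Laemmli buffer, run on SDS-PAGE and blotted to nitrocellulose. Loading was checked with Ponceau-S. Membranes were blocked in milk or BSA, probed overnight at 4 °C with antibodies to PARP, caspase-3 and Mcl-1, then peroxidase secondary (1:2000), with ECL detection.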

[8] = biological target: Casein kinase I isoform alpha (Homo sapiens) (UniProt P48729); experiment: Inhibition of human recombinant CK1 at 10 uM
Sequence of Casein kinase I isoform alpha (Homo sapiens) (P48729 2-337 limits assumed): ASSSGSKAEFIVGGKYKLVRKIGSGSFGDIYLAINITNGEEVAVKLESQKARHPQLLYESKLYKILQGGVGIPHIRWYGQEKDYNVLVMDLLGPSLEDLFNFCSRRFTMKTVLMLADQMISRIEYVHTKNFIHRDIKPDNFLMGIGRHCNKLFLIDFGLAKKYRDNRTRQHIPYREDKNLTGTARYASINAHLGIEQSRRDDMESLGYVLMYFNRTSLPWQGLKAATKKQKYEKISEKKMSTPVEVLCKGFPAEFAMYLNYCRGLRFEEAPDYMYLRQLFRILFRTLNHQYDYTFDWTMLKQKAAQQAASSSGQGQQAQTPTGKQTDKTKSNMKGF

[9] = biological target: Casein kinase II (Homo sapiens) (UniProt P67870+P68400+P19784); experiment: Inhibition of human recombinant CK2 at 10 uM; assay type: protein-complex assay
RPMI-8226 [10] = experiment: Cell cycle arrest in human RPMI8226 cells assessed as accumulation at sub-G1 phase after 24 hrs using propidium iodide and BrdU staining by flow cytometry; assay type: functional, cell-based; method in brief: as §3
U-266 [11] = experiment: Cytotoxicity against human U266 cells after 72 hrs by fluoroskan ascent microplate reader analysis; assay type: functional, cell-based; details: U-266, 72 h; method in brief: as §1
[12] = biological target: CDK9/cyclin T1 (Homo sapiens) (UniProt O60563+P50750); experiment: Inhibition of human recombinant CDK9/cyclin T1 at 10 uM; assay type: protein-complex assay
A-431 = experiment: Cytotoxicity against human A431 cells after 72 hrs by fluoroskan ascent microplate reader analysis; assay type: functional, cell-based; details: A-431, 72 h; method in brief: as §1
RPMI-8226 [13] = experiment: Cell cycle arrest in human RPMI8226 cells assessed as accumulation at G1 phase after 24 hrs using propidium iodide and BrdU staining by flow cytometry; assay type: functional, cell-based; method in brief: as §2
RPMI-8226 [14] = experiment: Cytotoxicity against human RPMI8226 cells after 72 hrs by fluoroskan ascent microplate reader analysis; assay type: functional, cell-based; details: RPMI-8226, 72 h; method in brief: as §1
MCF7 [15] = experiment: Cytotoxicity against human MCF7 cells after 72 hrs by fluoroskan ascent microplate reader analysis; assay type: functional, cell-based; details: MCF7, 72 h; method in brief: as §1
[16] = biological target: Cyclin-dependent kinase 1/cyclin B1 (Homo sapiens) (UniProt P06493+P14635); details: at 10 µM
Sequence of Cyclin-dependent kinase 1/cyclin B1 (Homo sapiens) (P06493 whole entry, looked up): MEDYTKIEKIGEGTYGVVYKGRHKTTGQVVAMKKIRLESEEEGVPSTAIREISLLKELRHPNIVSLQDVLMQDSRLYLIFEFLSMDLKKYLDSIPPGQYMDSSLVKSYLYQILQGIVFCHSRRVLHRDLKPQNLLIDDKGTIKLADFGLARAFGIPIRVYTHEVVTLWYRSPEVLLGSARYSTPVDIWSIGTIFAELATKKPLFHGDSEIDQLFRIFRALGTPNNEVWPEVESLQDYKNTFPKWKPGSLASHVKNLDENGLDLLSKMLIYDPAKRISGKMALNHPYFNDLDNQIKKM
Sequence of Cyclin-dependent kinase 1/cyclin B1 (Homo sapiens) (P14635 whole entry, looked up): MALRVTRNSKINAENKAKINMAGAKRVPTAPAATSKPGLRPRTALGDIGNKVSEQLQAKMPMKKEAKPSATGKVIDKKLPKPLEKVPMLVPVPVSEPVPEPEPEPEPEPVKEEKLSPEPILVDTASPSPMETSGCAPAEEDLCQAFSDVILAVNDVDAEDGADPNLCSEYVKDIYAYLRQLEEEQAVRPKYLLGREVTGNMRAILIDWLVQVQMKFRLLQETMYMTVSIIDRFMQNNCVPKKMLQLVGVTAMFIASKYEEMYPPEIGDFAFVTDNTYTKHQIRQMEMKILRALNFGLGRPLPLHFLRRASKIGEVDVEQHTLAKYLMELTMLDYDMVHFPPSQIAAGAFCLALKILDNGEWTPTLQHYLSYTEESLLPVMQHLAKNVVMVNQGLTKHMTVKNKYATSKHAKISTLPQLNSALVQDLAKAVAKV

U2OS = experiment: Reduction of homologous recombination in human DR-U2OS-GFP cells expressing I-SceI nuclease at 5 uM after 56 hrs […] relative to control; assay type: functional
RPMI-8226 [17] = experiment: Induction of apoptosis in human RPMI8226 cells assessed as induction of caspase3 activation at 20 uM after 24 hrs by immunoblot analysis; assay type: functional, cell-based
HBL-100 = experiment: Cytotoxicity against human HBL100 cells after 72 hrs by fluoroskan ascent microplate reader analysis; assay type: functional, cell-based; details: HBL-100, 72 h; method in brief: as §1
K562 = experiment: Cytotoxicity against human K562 cells after 72 hrs by fluoroskan ascent microplate reader analysis; assay type: functional, cell-based; details: K562, 72 h; method in brief: as §1
RPMI-8226 [18] = experiment: Induction of apoptosis in human RPMI8226 cells assessed as increase in caspase3 activation after 24 hrs by immunoblot analysis; assay type: functional, cell-based
A549 = experiment: Cytotoxicity against human A549 cells after 72 hrs by fluoroskan ascent microplate reader analysis; assay type: functional, cell-based; details: A549, 72 h; method in brief: as §1
MCF7 [19] = experiment: Cell cycle arrest in human MCF7 cells assessed as accumulation at sub-G1 phase after 24 hrs using propidium iodide and BrdU staining by flow cytometry; assay type: functional, cell-based
Method in brief: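 Subconfluent MCF-7 cells were treated for 24 h at a range of concentrations. They were pulse-labelled with 10 μM BrdU for 30 min at 37 °C, then trypsinized and fixed in ice-cold 70% ethanol. DNA was denatured in 2 M HCl and neutralized with borate. Cells were stained with fluorescein anti-BrdU and with propidium iodide plus RNase A, then analysed by flow cytometry at 488 nm.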

Compound: CC[C@H](CO)Nc1nc(NCc2ccccc2)c2[nH]nc(C(C)C)c2n1
- Activity [1]: Dose-dependent effect
- IC50 (HT-29): 6.6 µM
- Activity (MCF7 [2]): inactive
- IC50 (CCRF-CEM): 3.8 µM
- Activity (U-266 [3]): Active
- Activity (RPMI-8226 [4]): Active
- Activity (RPMI-8226 [5]): Active
- inhibition [6]: 58%
- Activity (RPMI-8226 [7]): Active
- inhibition [8]: 7%
- inhibition [9]: 19%
- Activity (RPMI-8226 [10]): Active
- IC50 (U-266 [11]): 4.9 µM
- inhibition [12]: 90%
- IC50 (A-431): 7.7 µM
- Activity (RPMI-8226 [13]): Active
- IC50 (RPMI-8226 [14]): 3.6 µM
- IC50 (MCF7 [15]): 7.5 µM
- inhibition [16]: 84%
- inhibition at 5 µM (U2OS): 66%
- Activity (RPMI-8226 [17]): Active
- IC50 (HBL-100): 11.3 µM
- IC50 (K562): 7.7 µM
- Activity (RPMI-8226 [18]): Active
- IC50 (A549): 7.1 µM
- Activity (MCF7 [19]): Active
